≈ marks a conversion by molar mass, not a printed value.
Columns and labels:
[1] = Cytotoxicity, sulforhodamine B; type: cell-based; conditions: human, MDA-MB-231 cells
How it was run: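 MDA-MB-231 cells (DMEM high glucose, 10% FBS, antibiotic/antimycotic) plated at 5,000 cells/well and left to adhere overnight at normoxia. Pre-incubated 1 h with titrated test compound, then cultured at normoxia (21% O2, 5% CO2) or hypoxia (1% O2, 5% CO2). SRB stain after 96 h, OD read at 540 nm. IC50 given as mean±SEM, n=3.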

[2] = system: HIF-1α; experiment: Western blot of HIF-1α protein expression in MDA-MB-231 cells; type: cell-based; conditions: hypoxic conditions (1% oxygen)
[3] = system: PHD3; experiment: Quantitative real-time PCR, PHD3 mRNA in MDA-MB-231 cells; type: cell-based; conditions: 10 μM, 8 h, normalized to Cyclophilin A, n=3
How it was run: (§1)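 MDA-MB-231 cells seeded at 3.5×10^5/well in six-well plates overnight. Treated 8 h with 10 μM test compound in medium under hypoxia (1% O2) or normoxia; controls got medium with […] DMSO. Total RNA isolated and reverse-transcribed. SYBR Green qPCR run with 40 ng cDNA/well, normalised to Cyclophilin A, n=3.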

[4] = system: HIF1A; experiment: Quantitative real-time PCR, HIF1A mRNA in MDA-MB-231 cells; type: cell-based; conditions: 10 μM, 8 h, normalized to Cyclophilin A, n=3
How it was run: as §1

[5] = system: VEGF; experiment: Quantitative real-time PCR, VEGF mRNA in MDA-MB-231 cells; type: cell-based; conditions: 10 μM, 8 h, normalized to Cyclophilin A, n=3
How it was run: as §1

[6] = Aqueous solubility, miniaturized shake-flask with LC-MS/MS; type: physicochemical; conditions: for Solubility: room temperature
How it was run: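 Test compound (1.0 mg) shaken in 1 mL water or pH 7.0 phosphate buffer for 24 h at 450 rpm, room temperature. Suspension spun at 10,000 RPM for 15 min. Supernatant quantified by ESI LC-MS/MS on a PFP column using a 0.1% formic acid/MeOH gradient at 0.4 mL/min.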

Row | SMILES | IC50 at 96 h [1] [nM] | HIF-1α protein accumulation under hypoxic stress (western blot) [2] | PHD3 mRNA level (qPCR) ([3]; hypoxia (1% oxygen)) | PHD3 mRNA level (qPCR) ([3]; normoxia) | HIF1A expression (qPCR) ([4]; hypoxia (1% oxygen)) | HIF1A expression level (qPCR) ([4]; normoxia) | VEGF expression (qPCR) ([5]; hypoxia (1% oxygen)) | VEGF expression level (qPCR) ([5]; normoxia) | Solubility ([6]; Buffer pH 7.0, 24 h shaking) [µg/mL] | Solubility ([6]; Water, 24 h shaking) [µg/mL] | Aqueous solubility ([6]; buffer pH 7.0) [µg/mL] | Aqueous solubility ([6]; water) [µg/mL]
1 | C[C@H]1O[C@@H](O[C@H]2[C@@H](O)C[C@H](O[C@H]3[C@@H](O)C[C@H](O[C@H]4CC[C@@]5(C)[C@H](CC[C@@H]6[C@@H]5C[C@@H](O)[C@]5(C)[C@@H](C7=CC(=O)OC7)CC[C@]65O)C4)O[C@@H]3C)O[C@@H]2C)C[C@H](O)[C@@H]1O [Digoxin] | 250 ± 50 |  |  |  |  |  |  |  |  |  |  | 
2 | CC(=O)O[C@@]12CO[C@@H]1C[C@H](O)[C@@]1(C)C(=O)[C@H](O)C3=C(C)[C@@H](OC(=O)[C@H](O)[C@@H](NC(=O)OC(C)(C)C)c4ccccc4)C[C@@](O)([C@@H](OC(=O)c4ccccc4)[C@H]21)C3(C)C [Docetaxel] | < 5 |  |  |  |  |  |  |  |  |  |  | 
3 | OCc1ccc(-c2nn(Cc3ccccc3)c3ccccc23)o1 [YC-1, 3-(5′-hydroxymethyl-2′-furyl)-1-benzyl indazole] |  | not inhibited | insignificant | enhancement of PHD3 mRNA levels | remained repressed | significantly reduced | remained repressed | significantly reduced | 0.94 (≈ 3.09 µM) | 1.241 (≈ 4.08 µM) | 0.9 | 1.2

Source: article PMC5346463 (Anticancer research, 2014)
